# Experimental data pooled from the literature.
# Cell line: CCRF-CEM
# Observed: cell growth or viability
Compound,technique,time,IC50
N#Cc1ccc(NC(=S)NN)cc1,,72 h,21 µg/mL
CC(C(=O)NCCc1ccccc1)c1cccc(C(OC(=O)NCCc2ccccc2)c2ccccc2)c1 (centres unmarked),,72 h,14 µM
COc1ccc2[nH]cc(CCNc3nccc(Nc4cccc5c4ccn5C)n3)c2c1,fluorescence,72 h,0.01 µM
N#Cc1ccc(NC(=S)NN=Cc2ccc([N+](=O)[O-])cc2)cc1,,72 h,> 200 µg/mL
COc1cc(C(=O)c2cc3c(-c4ccccc4)c(OC)ccc3o2)cc(OC)c1OC,,72 h,> 50 µM
COc1ccc2c(N)c(C(=O)c3cc(OC)c(OC)c(OC)c3)sc2c1,,48 h,0.0077 µM
CC(C(=O)NOCc1ccccc1)c1cccc(C(OC(=O)NOCc2ccccc2)c2ccccc2)c1 (centres unmarked),,72 h,14 µM
COc1ccc2c(N)c(C(=O)c3cc(OC)c(OC)c(OC)c3)[nH]c2c1,,72 h,0.32 µM
CC(C(=O)NC1CCCC1)c1cccc(C(OC(=O)NC2CCCC2)c2ccccc2)c1 (centres unmarked),,72 h,12 µM
N#Cc1ccc(NC(=S)NN=Cc2ccc(F)cc2)cc1,,72 h,38 µg/mL
CC(C(=O)NC1CCCCC1)c1cccc(C(OC(=O)NC2CCCCC2)c2ccccc2)c1 (centres unmarked),,72 h,15 µM
COc1ccc2c(N)c(C(=O)c3cc(OC)c(OC)c(OC)c3)n(C)c2c1,,72 h,0.071 µM
CSc1ccc(NC(=S)NN)cc1,,72 h,20 µg/mL
O=C(c1ccccc1)c1cc2c(-c3ccccc3)c(O)ccc2o1,,72 h,34 µM
